Rows were chosen to be rich in hits. Some 2.3% of all compounds tested hit in one or more screens of this group.
MEKK3 PB1 HTS: modulators (inhibitors or enhancers) of MEK5 binding to human MEKK3 PB1 domain. Q99759. binding response (% of control), % at 10 µM. bead-based flow cytometry, Alexa488-MEK5 binding to MEKK3; actives lie on both sides; 0 = blocked by unlabeled MEK5, 100 = vehicle. 290,000 tested, 1.4% active;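 active = binding response more than 3 SD above or below the average of its plate-row segment, actives on both sides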;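 note: Alexa488 bead fluorescence after subtracting the streptavidin-only scavenger bead signal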
MEKK2 WT-MEK5: raises or lowers MEK5 binding to wildtype human MEKK2 PB1 domain; Q9Y2U5; bead flow cytometry, Alexa488-MEK5 binding to MEKK2 WT; actives lie on both sides; binding response (% of control), % at 10 µM; 290,000 tested, 1.1% active; in the data active = binding response below about 67% or above about 130%
Arrestin-AP2 inh: blocks beta-arrestin peptide binding to AP2 adaptin; AID 504490; 340,000 tested, 0.31% active; FITC-arrestin peptide / GST-AP2 beads, flow cytometry; AP2 beta2 appendage carries R879A mutation; inhibition, % at 10 µM;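 active = inhibition above a set limit, near 3 SD of compounds lacking own fluorescence, cut at about 54% in these data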;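 note: plate controls were DMSO wells for no effect and 5 µM unlabelled arrestin peptide for full effect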
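Measured by: flow cytometry, FL1 (488/535 nm); Material: AP2 appendage R879A on GSH beads; Evaluation: percent response; Timing: pre-incubation 12 min, peptide binding 1 h, room temperature; Also added: 50 nM FITC-arrestin peptide; Medium: PBS with 0.05% Tween 20 and 0.1% BSA.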
MEKK2mut PB1 HTS: signal of MEK5 binding to mutant human MEKK2 PB1 domain. 290,000 tested, 0.35% active. bead flow cytometry, Alexa488-MEK5 binding to MEKK2 mutant. percent response, % at 10 µM; in the data active = percent response above about 24%, passing the limit was not always enough
Arr AP2 CP1: human beta-arrestin and AP2 interaction inhibition, cherry pick; AID 504908; 1,300 tested, 2% active; inhibition, % at 10 µM; GST-AP2 beads, FITC arrestin peptide binding, flow cytometry; GST-fused beta2-adaptin appendage, R879A mutant; shares compounds with Arrestin-AP2 inh;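 active = inhibition above a set limit, roughly 3 SD of non-fluorescent compound noise, cut at about 38% in these data; inactive = inhibition at or below that limit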;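 note: loss of bead fluorescence from 50 nM FITC arrestin peptide bound to appendage; 0% = negative control wells and 100% = excess unlabelled arrestin peptide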
GST-FITC bead: disrupts GST binding to glutathione beads, arrestin-AP2 artifact; shares compounds with Arrestin-AP2 inh; GST-fluorescein binding to GSH beads, fluorescence, counter-screen; inhibition, % at 10 µM; 1,300 tested, 2% active;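 active = inhibition above 50%, about 3 SD of the inhibition seen with non-fluorescent compounds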;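 note: fluorescein maleimide labelled GST captured on 4 micron glutathione beads; higher means more loss of bead fluorescence from quenching or blocked binding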
Starred values were filed as active, the others as inactive.

Screening Cc1cccc2cc(/C=C3\N=C(c4ccccc4)OC3=O)c(N3CCOCC3)nc12 returned Arrestin-AP2 inh 67*, Arr AP2 CP1 14 and GST-FITC bead 23.
`CCN=C1SC(CC(N)=O)C(=O)N1CC` (configuration not stated) gave MEKK3 PB1 HTS 98, MEKK2 WT-MEK5 94, Arrestin-AP2 inh 3 and MEKK2mut PB1 HTS -10.
`Oc1ccccc1CC=NC1CCCCC1` gave Arrestin-AP2 inh -1.
For CC(=O)Nc1ccc(NC(=O)C2CCCN2/C=C/C(=O)C(F)(F)F)cc1 (configuration not stated) the results were MEKK3 PB1 HTS 95, MEKK2 WT-MEK5 89, Arrestin-AP2 inh -3 and MEKK2mut PB1 HTS -10.
CC(C)CNC(=O)c1cc(S(=O)(=O)N2CCOCC2)ccc1N1CCCC1 was read as MEKK3 PB1 HTS 98, MEKK2 WT-MEK5 98, Arrestin-AP2 inh 55*, MEKK2mut PB1 HTS 5, Arr AP2 CP1 9 and GST-FITC bead -6.
`CCc1ccc(CN(C(=O)c2ccco2)C2CCS(=O)(=O)C2)cc1` (configuration not stated) gave MEKK3 PB1 HTS 103, MEKK2 WT-MEK5 101, Arrestin-AP2 inh 67*, MEKK2mut PB1 HTS -4, Arr AP2 CP1 -15 and GST-FITC bead -1.
For CC1(C)Cc2c(cnn2-c2ccc(F)cc2)C(NC(=O)c2ccc(=O)oc2)C1 (configuration not stated) the results were MEKK3 PB1 HTS 97, MEKK2 WT-MEK5 102, Arrestin-AP2 inh -2 and MEKK2mut PB1 HTS 5.
Screening Cc1ccc(S(=O)(=O)c2c(C)cc(C)nc2N2CCCCC2)cc1 returned MEKK3 PB1 HTS 102, MEKK2 WT-MEK5 98, Arrestin-AP2 inh 70*, MEKK2mut PB1 HTS 0, Arr AP2 CP1 0 and GST-FITC bead -2.
O=C(Nc1ccc(NC(=O)c2cccs2)c(Cl)c1)c1cccs1 was read as MEKK3 PB1 HTS 101, MEKK2 WT-MEK5 97, Arrestin-AP2 inh 55*, MEKK2mut PB1 HTS -2, Arr AP2 CP1 -6 and GST-FITC bead -1.
`COc1cc(NC(=O)COc2ccccc2)c(OC)cc1NC(C)=O` gave MEKK3 PB1 HTS 104, MEKK2 WT-MEK5 107, Arrestin-AP2 inh 60*, MEKK2mut PB1 HTS 8, Arr AP2 CP1 -1 and GST-FITC bead -10.
For Cc1nn(Cc2ccccc2Cl)c(Cl)c1/C=C/C(=O)OCC(=O)NC(N)=O the results were MEKK3 PB1 HTS 103, MEKK2 WT-MEK5 103, Arrestin-AP2 inh -1 and MEKK2mut PB1 HTS 7.
For COc1ccc(C(=O)NC(=S)Nc2ccc(S(=O)(=O)Nc3cc(OC)nc(OC)n3)cc2)cc1 the results were MEKK3 PB1 HTS 101, MEKK2 WT-MEK5 98, Arrestin-AP2 inh 56*, MEKK2mut PB1 HTS -6, Arr AP2 CP1 -2 and GST-FITC bead -3.
CCN(C(=O)COC(=O)/C(C#N)=C/c1ccc(OC)cc1)C1CCS(=O)(=O)C1 (configuration not stated) was read as Arrestin-AP2 inh 3.
For COc1ccc(NC(=O)/C(=C\c2cc(OC)c(OC)cc2[N+](=O)[O-])NC(=O)c2ccccc2)cc1 the results were MEKK3 PB1 HTS 99, MEKK2 WT-MEK5 102, Arrestin-AP2 inh 60*, MEKK2mut PB1 HTS 0, Arr AP2 CP1 0 and GST-FITC bead -10.
For COC(=O)/C=C1\N/C(=N/c2nc(C)c3cc(OC)ccc3n2)NC1=O the results were MEKK3 PB1 HTS 107, MEKK2 WT-MEK5 110, Arrestin-AP2 inh -16 and MEKK2mut PB1 HTS 2.
`Cn1c(SCC(=O)N2CCCC2)nc2ccccc2c1=O` gave MEKK3 PB1 HTS 87, MEKK2 WT-MEK5 85, Arrestin-AP2 inh 0 and MEKK2mut PB1 HTS -4.
`COc1cc2c(cc1NC(=O)CSc1ccccc1)oc1ccccc12` gave MEKK3 PB1 HTS 111, MEKK2 WT-MEK5 105, Arrestin-AP2 inh 0, MEKK2mut PB1 HTS -1, Arr AP2 CP1 -8 and GST-FITC bead -4.
For O=C(NCc1ccc(Cl)cc1)C(=O)NCC(c1ccco1)N1CCOCC1 (configuration not stated) the results were MEKK3 PB1 HTS 102, MEKK2 WT-MEK5 107, Arrestin-AP2 inh -1 and MEKK2mut PB1 HTS 12.

Source: PubChem
